{
  "source": "ChEMBL document CHEMBL4837210",
  "about": "(Eur J Med Chem, 2021)",
  "key": {"Bacillus subtilis": {"system": "Bacillus subtilis", "assay": "Ratio of MBC to MIC against penicillin-susceptible Bacillus subtilis ATCC 9372", "format": "functional", "summary_of_the_method": "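Ratio of MBC to MIC, both measured by broth microdilution in MH broth (37 °C, 24 h); MBC was scored by subculturing clear wells onto tryptic soy agar for 24 h. Following CLSI, a ratio of 4 or less counts as bactericidal.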"}, "Pseudomonas aeruginosa": {"system": "Pseudomonas aeruginosa", "assay": "Antibacterial activity against penicillin-susceptible Pseudomonas aeruginosa ATCC27853 assessed as bacterial growth inhibition incubated for 24 hrs by CLSI protocol based broth microdilution method", "format": "functional"}, "Staphylococcus aureus [1]": {"system": "Staphylococcus aureus", "assay": "Antibacterial activity against erythromycin-susceptible Staphylococcus aureus ATCC 25923 assessed as bacterial growth inhibition incubated for 24 hrs by CLSI protocol based broth microdilution method", "format": "functional"}, "Enterococcus faecalis": {"system": "Enterococcus faecalis", "assay": "Antibacterial activity against vancomycin-resistant Enterococcus faecalis ATCC 51299 assessed as bacterial growth inhibition incubated for 24 hrs by CLSI protocol based broth microdilution method", "format": "functional"}, "Staphylococcus aureus [2]": {"system": "Staphylococcus aureus", "assay": "In vivo antibacterial activity against […] Staphylococcus aureus ATCC 25923 infected in Kunming mouse assessed as reduction in bacterial load at 1 mg/kg, administered 1 hr post bacterial infection and measured after 1 hr post compound treatment", "format": "functional, organism-based", "summary_of_the_method": "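Kunming mice (~25 g, 6 per group) infected intravenously with 6 × 10⁷ CFU S. aureus ATCC25923 in 0.2 mL saline. About 1 h later, 1, 5 or 25 mg/kg was given intraperitoneally in 0.5 mL vehicle, with linezolid as reference. Orbital blood (100 µL) was taken before and 1 h after treatment, spread on MH agar and counted after 24 h.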"}, "[3]": {"system": "Staphylococcus epidermidis", "assay": "Bactericidal activity against penicillin-resistant Staphylococcus epidermidis measured after 24 hrs by CLSI protocol based method", "format": "functional", "summary_of_the_method": "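MBC after broth microdilution. After 24 h, aliquots from clear wells were plated on tryptic soy agar and incubated aerobically 24 h at 37 °C. MBC was the lowest concentration giving no colonies.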"}, "[4]": {"target": "T1, Cell division protein FtsZ (Bacillus subtilis) (UniProt A5Z1V5)", "T1 sequence (whole entry)": "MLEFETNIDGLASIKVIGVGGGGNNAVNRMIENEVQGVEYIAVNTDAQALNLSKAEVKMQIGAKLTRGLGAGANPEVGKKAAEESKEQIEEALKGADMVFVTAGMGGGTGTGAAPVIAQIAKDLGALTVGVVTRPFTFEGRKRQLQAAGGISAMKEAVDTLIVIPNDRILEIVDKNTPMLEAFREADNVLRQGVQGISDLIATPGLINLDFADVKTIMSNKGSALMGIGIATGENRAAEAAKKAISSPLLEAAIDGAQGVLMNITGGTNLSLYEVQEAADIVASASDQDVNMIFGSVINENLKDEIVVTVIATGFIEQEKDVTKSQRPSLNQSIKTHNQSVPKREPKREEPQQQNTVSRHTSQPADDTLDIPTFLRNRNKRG", "assay": "Induction of Bacillus subtilis FtsZ polymerization by fluorescence spectrophotometry", "settings": "dose 2.5-10 µg/ml, time 800.0 sec", "summary_of_the_method": "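Light scattering of B. subtilis FtsZ in 20 mM Tris pH 7.4 with 20 mM KCl, 5 mM MgCl₂ and 0.01% Triton X-100. Protein was preincubated in a cuvette with vehicle (2% DMSO) or compound. GTP was added last (2 mM final), and scattering at excitation 411 nm / emission 430 nm was followed for 800 s.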"}, "[5]": {"target": "T1, Cell division protein FtsZ (Bacillus subtilis)", "assay": "Induction of Bacillus subtilis FtsZ polymerization assessed as formation of bundling of FtsZ protofilaments at 10 ug/ml after 20 mins by transmission electron microscopic analysis", "settings": "dose 10.0 µg/ml", "summary_of_the_method": "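B. subtilis FtsZ was incubated with or without compound for 20 min in Tris pH 7.4 polymerization buffer (KCl, MgCl₂, Triton X-100, GTP). Samples were applied to glow-discharged Formvar carbon-coated copper grids for 10 min, negatively stained with 1% phosphotungstic acid for 1 min, air-dried and imaged by TEM.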"}},
  "note": "Activity calls are given as the source filed them. The rule behind the calls is not given here.",
  "data": [
    {"smiles": "C[n+]1c2ccccc2c(/C=C/c2ccc(C(C)(C)C)cc2)c2ccccc21.[I-]", "values": [
      {"measurement": "Ratio", "setting": "Bacillus subtilis", "result": 2},
      {"measurement": "MIC", "setting": "Pseudomonas aeruginosa", "result": "> 64", "unit": "µg/mL"},
      {"measurement": "MIC", "setting": "Staphylococcus aureus [1]", "result": 0.5, "unit": "µg/mL"},
      {"measurement": "MIC", "setting": "Enterococcus faecalis", "result": 4, "unit": "µg/mL"},
      {"measurement": "Activity", "setting": "Staphylococcus aureus [2]", "result": "inactive"},
      {"measurement": "MIC", "setting": "[3]", "result": 1, "unit": "µg/mL"},
      {"measurement": "Activity", "setting": "[4]", "result": "Dose-Dependent Effect"},
      {"measurement": "Activity", "setting": "[5]", "result": "Active"}
    ]}
  ]
}
